In article PMC11865470 (Communications Biology, 2025):

How the values were obtained:
KV4.3 = molecular target: T1, KV4.3 (Rattus norvegicus, UniProt Q62897); assay: whole-cell patch-clamp, off-target channel, 10 μM compound; type: cell-based
T1 sequence (Q62897 1-611 isoform Q62897-3): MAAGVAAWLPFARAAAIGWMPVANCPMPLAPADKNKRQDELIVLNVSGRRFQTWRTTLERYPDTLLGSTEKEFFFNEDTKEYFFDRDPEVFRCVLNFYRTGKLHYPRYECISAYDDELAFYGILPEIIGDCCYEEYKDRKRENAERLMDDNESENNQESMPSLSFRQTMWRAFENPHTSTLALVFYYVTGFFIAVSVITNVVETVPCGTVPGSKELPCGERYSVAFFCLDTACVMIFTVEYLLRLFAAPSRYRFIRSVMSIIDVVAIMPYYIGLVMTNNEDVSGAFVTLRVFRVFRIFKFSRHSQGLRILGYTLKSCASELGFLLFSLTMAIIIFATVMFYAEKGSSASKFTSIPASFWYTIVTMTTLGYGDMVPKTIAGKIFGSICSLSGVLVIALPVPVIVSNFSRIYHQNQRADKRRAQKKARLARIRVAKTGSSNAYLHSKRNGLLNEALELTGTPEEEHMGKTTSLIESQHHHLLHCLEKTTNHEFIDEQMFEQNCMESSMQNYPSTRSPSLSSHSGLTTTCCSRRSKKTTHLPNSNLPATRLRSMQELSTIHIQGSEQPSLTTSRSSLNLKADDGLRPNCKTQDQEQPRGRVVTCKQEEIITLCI
Summary of the method: (§1)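 KV channels in transiently transfected HEK293T cells, whole-cell. Pipette (mM): 140 KCl, 2.5 MgCl2, 11 EGTA, 10 HEPES, pH 7.4. Bath (mM): 145 NaCl, 2.8 KCl, 2 CaCl2, 1 MgCl2, 10 glucose, 10 HEPES, pH 7.4. 0.1% DMSO bath applied, then 10 μM test compound. DMSO vs compound inhibition ratio compared by unpaired t-test, n = 5.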

CaV2.2 = CaV2.2 (Rattus norvegicus, UniProt Q02294); assay: whole-cell patch-clamp, off-target channel, 10 μM compound; type: cell-based; conditions: for sensitivity of channel to compound: vs 0.1% DMSO
Chain of CaV2.2 (Q02294 whole entry): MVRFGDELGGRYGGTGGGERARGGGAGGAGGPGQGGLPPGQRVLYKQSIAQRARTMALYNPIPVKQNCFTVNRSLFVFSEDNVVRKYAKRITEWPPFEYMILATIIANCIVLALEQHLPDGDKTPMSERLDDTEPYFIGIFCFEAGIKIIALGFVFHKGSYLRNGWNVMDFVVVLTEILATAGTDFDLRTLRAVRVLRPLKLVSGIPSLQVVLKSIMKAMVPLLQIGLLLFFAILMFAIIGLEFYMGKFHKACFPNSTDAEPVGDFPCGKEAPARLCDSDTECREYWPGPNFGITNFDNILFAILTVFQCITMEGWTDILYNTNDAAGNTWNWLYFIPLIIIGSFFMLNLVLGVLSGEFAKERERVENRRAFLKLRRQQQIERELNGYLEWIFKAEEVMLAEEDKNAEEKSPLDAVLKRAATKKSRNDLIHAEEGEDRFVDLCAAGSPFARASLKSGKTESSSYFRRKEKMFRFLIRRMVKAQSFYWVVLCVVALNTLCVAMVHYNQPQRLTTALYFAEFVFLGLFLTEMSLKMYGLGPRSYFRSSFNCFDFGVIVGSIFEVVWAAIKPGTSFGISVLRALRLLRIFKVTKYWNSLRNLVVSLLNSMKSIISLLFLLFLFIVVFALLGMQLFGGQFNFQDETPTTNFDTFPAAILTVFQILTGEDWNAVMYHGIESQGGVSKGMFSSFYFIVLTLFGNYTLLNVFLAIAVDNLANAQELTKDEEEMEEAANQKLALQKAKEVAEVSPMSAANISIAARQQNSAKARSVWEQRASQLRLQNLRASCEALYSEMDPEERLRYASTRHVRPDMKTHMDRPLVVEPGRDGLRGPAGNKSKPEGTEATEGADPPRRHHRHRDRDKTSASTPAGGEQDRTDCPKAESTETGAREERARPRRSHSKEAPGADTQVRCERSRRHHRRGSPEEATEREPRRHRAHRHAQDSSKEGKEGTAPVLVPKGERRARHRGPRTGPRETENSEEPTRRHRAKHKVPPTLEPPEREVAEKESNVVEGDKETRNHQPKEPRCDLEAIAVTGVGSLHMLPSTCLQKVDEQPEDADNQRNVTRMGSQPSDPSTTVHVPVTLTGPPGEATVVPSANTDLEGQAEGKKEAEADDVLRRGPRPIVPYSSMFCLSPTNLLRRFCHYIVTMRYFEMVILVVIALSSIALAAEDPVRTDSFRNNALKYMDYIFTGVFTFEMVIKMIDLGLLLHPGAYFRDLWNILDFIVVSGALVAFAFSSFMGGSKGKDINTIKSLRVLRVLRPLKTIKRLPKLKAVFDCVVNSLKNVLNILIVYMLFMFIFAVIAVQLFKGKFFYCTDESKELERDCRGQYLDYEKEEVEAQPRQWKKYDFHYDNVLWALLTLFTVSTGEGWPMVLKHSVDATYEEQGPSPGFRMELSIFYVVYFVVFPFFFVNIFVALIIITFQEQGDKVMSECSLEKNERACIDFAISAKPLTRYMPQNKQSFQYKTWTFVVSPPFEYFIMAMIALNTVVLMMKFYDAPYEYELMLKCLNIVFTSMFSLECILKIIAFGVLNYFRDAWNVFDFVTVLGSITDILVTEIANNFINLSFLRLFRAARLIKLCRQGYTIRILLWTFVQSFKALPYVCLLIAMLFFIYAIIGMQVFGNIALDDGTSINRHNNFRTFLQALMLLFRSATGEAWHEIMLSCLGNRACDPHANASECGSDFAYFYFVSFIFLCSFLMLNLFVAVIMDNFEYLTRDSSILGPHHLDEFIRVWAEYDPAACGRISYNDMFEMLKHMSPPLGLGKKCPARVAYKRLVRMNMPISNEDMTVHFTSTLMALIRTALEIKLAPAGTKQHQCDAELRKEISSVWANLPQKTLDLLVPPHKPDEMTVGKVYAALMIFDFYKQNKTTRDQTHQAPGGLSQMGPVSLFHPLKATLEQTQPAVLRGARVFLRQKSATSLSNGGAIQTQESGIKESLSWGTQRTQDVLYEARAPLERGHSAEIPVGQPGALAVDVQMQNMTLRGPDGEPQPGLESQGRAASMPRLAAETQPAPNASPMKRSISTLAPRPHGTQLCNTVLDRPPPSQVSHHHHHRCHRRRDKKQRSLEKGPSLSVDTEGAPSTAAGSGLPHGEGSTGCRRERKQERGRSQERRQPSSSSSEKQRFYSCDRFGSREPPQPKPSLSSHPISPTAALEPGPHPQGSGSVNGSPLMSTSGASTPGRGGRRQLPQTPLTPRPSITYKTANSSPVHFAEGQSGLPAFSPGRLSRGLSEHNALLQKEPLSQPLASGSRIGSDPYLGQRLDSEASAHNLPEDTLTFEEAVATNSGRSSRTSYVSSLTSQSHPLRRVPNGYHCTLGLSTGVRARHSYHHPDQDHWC
Summary of the method: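 CaV channels in transfected HEK293T cells, whole-cell. Pipette (mM): 120 CsMeSO3, 2 Mg-ATP, 11 EGTA, 10 HEPES, pH 7.4. Bath (mM): 138 NaCl, 5.6 KCl, 2.6 CaCl2, 20 TEA-Cl, 5 glucose, 5 HEPES, pH 7.4. 0.1% DMSO bath applied before 10 μM test compound. Inhibition ratios compared by unpaired t-test, n = 5.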

mouse Otop2 (mOtop2) = molecular target: T2, mouse Otop2 (mOtop2) (Mus musculus, UniProt Q80SX5); assay: whole-cell patch-clamp, pH 5.5-evoked currents; type: cell-based; conditions: 10 μM
T2 sequence (Q80SX5 1-563): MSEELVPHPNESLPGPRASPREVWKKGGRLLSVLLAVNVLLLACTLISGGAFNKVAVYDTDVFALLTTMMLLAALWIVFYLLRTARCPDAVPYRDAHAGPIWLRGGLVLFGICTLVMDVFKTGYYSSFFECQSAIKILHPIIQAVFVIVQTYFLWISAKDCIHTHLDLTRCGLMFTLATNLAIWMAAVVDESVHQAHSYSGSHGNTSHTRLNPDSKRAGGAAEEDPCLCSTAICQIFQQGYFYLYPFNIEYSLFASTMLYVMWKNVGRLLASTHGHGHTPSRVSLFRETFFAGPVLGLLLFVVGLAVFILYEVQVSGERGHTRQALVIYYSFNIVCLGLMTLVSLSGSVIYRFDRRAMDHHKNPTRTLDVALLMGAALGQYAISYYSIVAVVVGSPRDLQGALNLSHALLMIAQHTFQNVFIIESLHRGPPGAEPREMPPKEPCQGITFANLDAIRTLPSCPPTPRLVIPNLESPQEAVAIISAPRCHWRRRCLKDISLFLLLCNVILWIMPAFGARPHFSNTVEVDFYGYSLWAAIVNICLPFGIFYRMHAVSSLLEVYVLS
Summary of the method: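 Channel plasmid (2.5 μg) was co-transfected with EGFP plasmid (0.5 μg) using Lipofectamine 2000 into PAC-knockout HEK293T cells. Whole-cell recording 16–24 h after seeding, with Cs-aspartate pipette solution (pH 7.3). Currents evoked by pH 5.5 bath (160 mM NMDG-Cl, 2 mM CaCl2, 10 mM MES); test compound 10 μM.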

KV7.1 = assay: whole-cell patch-clamp, off-target channel, 10 μM compound; type: cell-based, Homo sapiens; conditions: for sensitivity of channel to compound: vs 0.1% DMSO
Summary of the method: as §1

Kir4.1 = molecular target: T3, Kir4.1 (Homo sapiens, UniProt P78508); assay: whole-cell patch-clamp, off-target channel, 10 μM compound; type: cell-based; conditions: vs 0.1% DMSO
T3 sequence (P78508 1-379): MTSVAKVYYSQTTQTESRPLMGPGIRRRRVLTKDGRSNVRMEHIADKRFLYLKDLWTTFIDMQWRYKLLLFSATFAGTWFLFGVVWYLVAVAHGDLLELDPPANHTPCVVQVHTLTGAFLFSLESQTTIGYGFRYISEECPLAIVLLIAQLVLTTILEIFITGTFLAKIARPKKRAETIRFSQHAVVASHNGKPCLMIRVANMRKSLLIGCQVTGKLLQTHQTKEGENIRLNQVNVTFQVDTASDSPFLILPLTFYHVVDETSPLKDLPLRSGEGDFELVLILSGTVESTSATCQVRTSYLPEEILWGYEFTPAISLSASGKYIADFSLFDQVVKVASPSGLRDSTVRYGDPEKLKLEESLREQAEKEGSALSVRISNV
Summary of the method: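 Kir channels in transfected HEK293T cells, whole-cell. Pipette (mM): 135 KCl, 2 MgCl2, 10 HEPES, 1 EGTA, 4 Na2-ATP, pH 7.3. Bath (mM): 135 NaCl, 5 KCl, 1.5 CaCl2, 1 MgCl2, 10 HEPES, 10 glucose, pH 7.4. 0.1% DMSO bath applied before 10 μM test compound. Inhibition ratios compared by unpaired t-test, n = 5.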

Row | sensitivity of channel to compound (KV4.3; vs 0.1% DMSO) | sensitivity of channel to compound (CaV2.2) | effect on pH 5.5-evoked mOtop2 currents (mouse Otop2 (mOtop2)) | sensitivity of channel to compound (Kir4.1) | inhibition ratio (KV4.3) [%] | inhibition ratio (CaV2.2) [%] | Structure (SMILES) | sensitivity of channel to compound (KV7.1) | inhibition ratio (KV7.1) [%]
1 | completely resistant | completely resistant | did not affect | completely resistant | – | – | Cc1cc(NC(=O)c2ccc(Br)o2)ccc1NC(=O)c1ccco1 [B2FAMP, 5-Bromo-N-[4-(2-furoylamino)-3-methylphenyl]-2-furamide] | completely resistant | –
2 | – | completely resistant | did not affect | completely resistant | 12.9 | – | CC(C)c1noc2ncc(C(=O)c3ccccc3O)cc12 [HIMOP, (2-hydroxyphenyl)-(3-propan-2-yl-5-isoxazolo[5,4-b]pyridinyl)methanone] | – | 16.4
3 | – | – | did not affect | completely resistant | 7.0 | 7.9 | Cc1ccc(C(=O)Nc2ccc3ccccc3c2)o1 [MFaN, 5-methyl-N-2-naphthyl-2-furamide] | completely resistant | –
